From ChEMBL document CHEMBL3091443, “Synthesis of novel 7-substituted pyrido[2',3':4,5]furo[3,2-d]pyrimidin-4-amines and their N-aryl analogues and evaluation of their inhibitory activity against Ser/Thr kinases” (Bioorg Med Chem Lett, 2013)
pIC50: −log10 of the molar value.

Columns and labels:
[1] = biological target: Glycogen synthase kinase-3 (Sus scrofa, UniProt B2LUN4+I6LNT8); experiment: Inhibition of pig brain GSK3alpha/beta using YRRAAVPPSPSLSRHSSPHQpSEDEEE as substrate after 30 mins by scintillation counting analysis
In short: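 Screened first at 10 μM final; compounds giving under 50% inhibition at that level were recorded as IC50 >10 μM. Kinase activity was assayed in triplicate, and IC50 values are reported in μM.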

[2] = biological target: Dual specificity tyrosine-phosphorylation-regulated kinase 1A (Rattus norvegicus, UniProt Q63470); experiment: Inhibition of rat recombinant GST-tagged DYRK1A expressed in Escherichia coli using KKISGRLSPIMTEQ as substrate after 30 mins by scintillation counting analysis
In short: (§1)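 Compounds were screened first at 10 µM final; those giving under 50% inhibition were scored as IC50 >10 µM, and the rest were taken to IC50 determination (µM). Kinase activities were assayed in triplicate, with standard deviation of single data points typically below 10%. Assay procedures are cited to earlier reports.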

[3] = biological target: Dual specificity protein kinase CLK1 (Homo sapiens, UniProt P49759); experiment: Inhibition of human recombinant GST-tagged CLK1 expressed in Escherichia coli using GRSRSRSRSRSR as substrate; in short: as §1
[4] = Inhibition of pig brain CK1delta/epsilon using RRKHAAIGpSAYSITA as substrate after 30 mins by scintillation counting analysis; parameters: species or system Sus scrofa; in short: as §1
[5] = biological target: Cyclin-dependent kinase 5/CDK5 activator 1 (Homo sapiens, UniProt Q00535); experiment: Inhibition of human recombinant CDK5/p25 using [gamma-33P]ATP as substrate after 30 mins by scintillation counting analysis; type: protein-complex assay; in short: as §1
Sequence of Cyclin-dependent kinase 5/CDK5 activator 1 (Q00535 whole entry): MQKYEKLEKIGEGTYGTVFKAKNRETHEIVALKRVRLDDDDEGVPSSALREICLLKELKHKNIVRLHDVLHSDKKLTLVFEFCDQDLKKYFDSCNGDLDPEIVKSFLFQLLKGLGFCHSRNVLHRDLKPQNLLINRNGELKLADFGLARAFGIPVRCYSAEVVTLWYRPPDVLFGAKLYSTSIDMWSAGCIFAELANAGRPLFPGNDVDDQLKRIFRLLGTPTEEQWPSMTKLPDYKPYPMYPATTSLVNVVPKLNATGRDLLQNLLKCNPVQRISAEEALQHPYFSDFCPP
Sequence of Cyclin-dependent kinase 5/CDK5 activator 1 (Q15078 whole entry, further chain): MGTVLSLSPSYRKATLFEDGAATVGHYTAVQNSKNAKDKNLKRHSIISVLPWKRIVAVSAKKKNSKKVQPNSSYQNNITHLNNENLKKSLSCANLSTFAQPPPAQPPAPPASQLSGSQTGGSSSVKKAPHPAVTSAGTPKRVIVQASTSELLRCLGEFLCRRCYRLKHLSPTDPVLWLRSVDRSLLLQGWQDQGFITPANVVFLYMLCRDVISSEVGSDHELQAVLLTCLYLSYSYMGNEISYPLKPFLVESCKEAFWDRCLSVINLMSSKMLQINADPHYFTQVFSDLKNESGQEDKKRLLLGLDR

Sequence of Dual specificity protein kinase CLK1 (P49759 whole entry): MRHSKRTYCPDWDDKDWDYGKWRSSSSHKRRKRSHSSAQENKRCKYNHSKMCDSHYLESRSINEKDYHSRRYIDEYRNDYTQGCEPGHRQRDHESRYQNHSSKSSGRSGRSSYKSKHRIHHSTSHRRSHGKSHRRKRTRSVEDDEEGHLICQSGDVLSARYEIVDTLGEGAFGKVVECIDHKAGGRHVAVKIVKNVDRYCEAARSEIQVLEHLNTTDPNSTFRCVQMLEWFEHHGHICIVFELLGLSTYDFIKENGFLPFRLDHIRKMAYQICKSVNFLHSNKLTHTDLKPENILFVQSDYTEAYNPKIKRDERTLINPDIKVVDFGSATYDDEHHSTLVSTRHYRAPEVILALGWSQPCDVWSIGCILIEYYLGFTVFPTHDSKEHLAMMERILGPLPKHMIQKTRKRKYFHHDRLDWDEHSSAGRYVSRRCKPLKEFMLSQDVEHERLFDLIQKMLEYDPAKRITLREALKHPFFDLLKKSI

Structure (SMILES)	IC50 [1] [µM]	pIC50 [2]	pIC50 [3]	pIC50 [4]	pIC50 [5]
c1nc(Nc2ccc3c(c2)OCO3)c2oc3cc(-c4ccc5c(c4)OCO5)cnc3c2n1	> 10	< 5.00	< 5.00	< 5.00	< 5.00
Nc1ncnc2c1oc1cc(-c3cccc(Cl)c3)cnc12	> 10	< 5.00	6.00	< 5.00	< 5.00
Nc1ncnc2c1oc1cc(-c3ccc(Cl)c(Cl)c3)cnc12	> 10	< 5.00	< 5.00	< 5.00	< 5.00
Nc1ncnc2c1oc1cc(-c3ccc(Cl)cc3Cl)cnc12	> 10	6.22	7.31	< 5.00	< 5.00
Nc1ncnc2c1oc1cc(-c3ccc4c(c3)OCO4)cnc12	> 10	5.64	6.49	< 5.00	< 5.00
c1ccc(Nc2ncnc3c2oc2cc(-c4ccc5c(c4)OCO5)cnc23)cc1	> 10	< 5.00	< 5.00	< 5.00	< 5.00
Cc1ccc(Nc2ncnc3c2oc2cc(-c4ccc5c(c4)OCO5)cnc23)cc1	> 10	< 5.00	< 5.00	< 5.00	< 5.00
COc1ccc(Nc2ncnc3c2oc2cc(-c4ccc5c(c4)OCO5)cnc23)cc1	> 10	< 5.00	< 5.00	< 5.00	< 5.00
COc1ccc(Nc2ncnc3c2oc2cc(-c4ccc5c(c4)OCO5)cnc23)cc1OC	> 10	< 5.00	< 5.00	< 5.00	< 5.00
COc1cc(Nc2ncnc3c2oc2cc(-c4ccc5c(c4)OCO5)cnc23)cc(OC)c1OC	> 10	< 5.00	< 5.00	< 5.00	< 5.00
Clc1ccc(Nc2ncnc3c2oc2cc(-c4ccc5c(c4)OCO5)cnc23)cc1Cl	> 10	< 5.00	< 5.00	< 5.00	< 5.00
Clc1ccc(Nc2ncnc3c2oc2cc(-c4ccc5c(c4)OCO5)cnc23)cc1	> 10	< 5.00	< 5.00	< 5.00	< 5.00
Fc1ccc(Nc2ncnc3c2oc2cc(-c4ccc5c(c4)OCO5)cnc23)cc1Cl	> 10	< 5.00	< 5.00	< 5.00	< 5.00
Nc1ncnc2c1oc1cccnc12	> 10	< 5.00	< 5.00	< 5.00	< 5.00
c1ccc(Nc2ncnc3c2oc2cccnc23)cc1	> 10	< 5.00	< 5.00	< 5.00	< 5.00
COc1ccc(Nc2ncnc3c2oc2cccnc23)cc1	> 10	< 5.00	< 5.00	< 5.00	< 5.00
COc1ccc(Nc2ncnc3c2oc2cccnc23)cc1OC	> 10	< 5.00	< 5.00	< 5.00	< 5.00
COc1cc(Nc2ncnc3c2oc2cccnc23)cc(OC)c1	> 10	< 5.00	< 5.00	< 5.00	< 5.00
COc1cc(Nc2ncnc3c2oc2cccnc23)cc(OC)c1OC	> 10	< 5.00	< 5.00	< 5.00	< 5.00
c1cnc2c(c1)oc1c(Nc3ccc4c(c3)OCO4)ncnc12	> 10	< 5.00	< 5.00	< 5.00	< 5.00
C1=COc2cc(Nc3ncnc4c3oc3cccnc34)ccc2O1	> 10	< 5.00	< 5.00	< 5.00	< 5.00
Fc1ccc(Nc2ncnc3c2oc2cccnc23)cc1Cl	> 10	< 5.00	< 5.00	< 5.00	< 5.00
Fc1cc(Br)ccc1Nc1ncnc2c1oc1cccnc12	> 10	< 5.00	< 5.00	< 5.00	< 5.00
Nc1ncnc2c1oc1cc(-c3ccccc3)cnc12	> 10	5.51	6.16	< 5.00	< 5.00
Cc1ccc(-c2cnc3c(c2)oc2c(N)ncnc23)cc1	> 10	5.36	6.21	< 5.00	< 5.00
COc1ccc(-c2cnc3c(c2)oc2c(N)ncnc23)cc1	> 10	< 5.00	< 5.00	< 5.00	< 5.00
